From paper PMC8830364 (Bioorganic & medicinal chemistry letters, 2021) come the findings set out here.

A short description of data set [1]: Chemical stability in human plasma. The class given is in vitro ADME. The note with it: pooled human plasma, 37 °C; for Stability in human plasma (in words): 2.5 μM, 0, 30, 60, 120 min; for Half time in human plasma: 2.5 μM, 0-120 min. The procedure, abridged: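 Test compound at 2.5 μM (below its K_M) incubated in pooled plasma from healthy volunteers at 37 °C, in triplicate, sampled at 0, 30, 60 and 120 min. Remaining analyte was quantified by LC-MS/MS in MRM mode. Degradation was treated as first-order: the slope of ln(concentration) versus time gave the rate constant k, from which t1/2 was calculated.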

Data set [2] concerns the target T1, Human neutrophil elastase (HNE) (Homo sapiens, UniProt P08246).
T1 sequence (P08246 30-267): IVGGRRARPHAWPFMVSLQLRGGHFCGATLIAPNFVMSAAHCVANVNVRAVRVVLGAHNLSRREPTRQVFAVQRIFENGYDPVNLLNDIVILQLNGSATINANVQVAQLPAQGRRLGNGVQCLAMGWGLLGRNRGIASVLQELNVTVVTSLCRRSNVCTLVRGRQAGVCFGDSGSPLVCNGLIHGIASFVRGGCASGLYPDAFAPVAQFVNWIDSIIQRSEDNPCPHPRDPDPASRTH
Put plainly: HNE inhibitory activity. Format: biochemical. The note with it: for HNE inhibitory activity (in words): as described.

Data set [3] in a line: Stability in aqueous buffer. The note with it: for half-life: Half-life (t1/2) for the spontaneous hydrolysis. The class given is physicochemical.

A value given as a limit tells only on which side of the number the result lay.

Regarding `Cc1cccc(C(=O)n2cc3c(n2)CCCC3=O)c1` [Compound 6a], in data set [1], the “Stability in human plasma (in words)” value was “rapid degradation rate” and the “Half time in human plasma” value is about 6 min.
As a reminder, the Ki is a dissociation constant, usually derived from enzyme kinetics or from competition with a known ligand. On to `O=C1CCCc2nn(-c3cccc(C(F)(F)F)c3)cc21` [Compound 6c], for which, in data set [2], the Ki was over 50 µM and the “HNE inhibitory activity (in words)” value was “complete inactivity”.
For `O=C1CCCc2nn(Cc3cccc(C(F)(F)F)c3)cc21` [Compound 6d], in data set [2], the inhibition constant (Ki) was over 50 µM and the “HNE inhibitory activity (in words)” value is “complete inactivity”. The “Stability in human plasma (in words)” value in data set [1] is given as “maintained their spiked concentration for all of the incubation times”.
As to `O=C1CCCc2nn(Cc3ccccc3)cc21` [Compound 6e], in data set [2], the inhibitory constant (Ki) is over 50 µM and the “HNE inhibitory activity (in words)” value is on record as “complete inactivity”.
Take `CC(C)(C)OC(=O)N1CCN(C(=O)Cn2cc3c(n2)CCCC3=O)CC1` [Compound 6g]: the Ki in data set [2] is over 50 µM.
In data set [2], `O=C1CCCc2nn(CC(=O)N3CCNCC3)cc21` [Compound 6h] gave a Ki of over 50 µM.
On to `Cc1cccc(C(=O)n2ncc3c2CCCC3=O)c1` [Compound 7a], for which, in data set [1], the “Stability in human plasma (in words)” value was “rapid degradation rate” and the “Half time in human plasma” value is reported as about 6 min.
Consider `O=C1CCCc2c1cnn2-c1cccc(C(F)(F)F)c1` [Compound 7c], for which, in data set [2], the Ki was over 50 µM and the “HNE inhibitory activity (in words)” value is “complete inactivity”.
As to `O=C1CCCc2c1cnn2Cc1cccc(C(F)(F)F)c1` [Compound 7d], in data set [2], the inhibition constant Ki is over 50 µM and the “HNE inhibitory activity (in words)” value is listed as “complete inactivity”. Also, the “Stability in human plasma (in words)” value in data set [1] is recorded as “maintained their spiked concentration for all of the incubation times”.
As for `O=C1CCCc2c1cnn2Cc1ccccc1` [Compound 7e], in data set [2], the inhibition constant Ki was over 50 µM and the “HNE inhibitory activity (in words)” value was “complete inactivity”.
As to `CC(C)(C)OC(=O)N1CCN(C(=O)Cn2ncc3c2CCCC3=O)CC1` [Compound 7g], in data set [2], the Ki is over 50 µM.
A word on the half-life: it is how long it takes for the measured level to halve. High values mean slow loss, low ones fast loss. Molecule `O=C(C1CC1)n1cc2c(n1)CCC(Br)(Br)C2=O` [Compound 9b, 5,5-dibromo-2-(cyclopropanecarbonyl)-2,5,6,7-tetrahydro-4H-indazol-4-one] gave a half-life in data set [3] of 235 ± 18.2 min.
Turning to `CC(C)(C)OC(=O)n1cc2c(n1)CCC(Br)C2=O` (stereo not drawn) [Compound 9e], in data set [2], the Ki is over 50 µM and the “HNE inhibitory activity (in words)” value is recorded as “low active or devoid of HNE inhibitory activity”.
The corresponding values for `O=C1c2cn(CC(=O)N3CCN(c4ccccc4)CC3)nc2CCC1Br` (stereo not drawn) [Compound 9f] are over 50 µM and “low active or devoid of HNE inhibitory activity”.
Turning to `O=C1c2cnn(C(=O)C3CC3)c2CCC1Br` (stereo not drawn) [Compound 10a], in data set [3], the “Half-life (t1/2) for the spontaneous hydrolysis” value came to 38.7 ± 4.1 min and the half-life came to 53.9 min.
Take `O=C1c2cnn(CC(=O)N3CCN(c4ccccc4)CC3)c2CCC1Br` (stereo not drawn) [Compound 10d]: in data set [2], the inhibitory constant (Ki) is over 50 µM and the “HNE inhibitory activity (in words)” value is on record as “low active or devoid of HNE inhibitory activity”.
Consider `O=C(C1CC1)N(C(=O)C1CC1)C1CCCc2c1cnn2-c1ccccc1` (stereo not drawn) [Compound 14a], for which the Ki in data set [2] was over 50 µM.
Still for that read-out and setting: the value for `O=C(NC1CCCc2c1cnn2-c1ccccc1)C1CC1` (stereo not drawn) [Compound 14b] was over 50 µM.
The same measure, in the same setting: under `Cc1cccc(C(=O)NC2CCCc3c2cnn3-c2ccccc2)c1` (stereo not drawn) [Compound 14c] stands over 50 µM.
